Data from ChEMBL document CHEMBL4382258, “Design and Optimization of Sulfone Pyrrolidine Sulfonamide Antagonists of Transient Receptor Potential Vanilloid-4 with in Vivo Activity in a Pulmonary Edema Model” (J Med Chem, 2018).

Key:
[1] = Plasma concentration in Sprague-Dawley rat heart failure-induced pulmonary edema model at 0.21 ug/kg, iv bolus loading dose followed by 2.3 ug/kg/min, iv continuous infusion dose for 60 mins; type: ADME, organism-based
[2] = biological target: Transient receptor potential cation channel subfamily V member 1 (Homo sapiens, UniProt Q8NER1); test: Antagonist activity at TRPV1 (unknown origin)
Transient receptor potential cation channel subfamily V member 1, sequence (Q8NER1 whole entry): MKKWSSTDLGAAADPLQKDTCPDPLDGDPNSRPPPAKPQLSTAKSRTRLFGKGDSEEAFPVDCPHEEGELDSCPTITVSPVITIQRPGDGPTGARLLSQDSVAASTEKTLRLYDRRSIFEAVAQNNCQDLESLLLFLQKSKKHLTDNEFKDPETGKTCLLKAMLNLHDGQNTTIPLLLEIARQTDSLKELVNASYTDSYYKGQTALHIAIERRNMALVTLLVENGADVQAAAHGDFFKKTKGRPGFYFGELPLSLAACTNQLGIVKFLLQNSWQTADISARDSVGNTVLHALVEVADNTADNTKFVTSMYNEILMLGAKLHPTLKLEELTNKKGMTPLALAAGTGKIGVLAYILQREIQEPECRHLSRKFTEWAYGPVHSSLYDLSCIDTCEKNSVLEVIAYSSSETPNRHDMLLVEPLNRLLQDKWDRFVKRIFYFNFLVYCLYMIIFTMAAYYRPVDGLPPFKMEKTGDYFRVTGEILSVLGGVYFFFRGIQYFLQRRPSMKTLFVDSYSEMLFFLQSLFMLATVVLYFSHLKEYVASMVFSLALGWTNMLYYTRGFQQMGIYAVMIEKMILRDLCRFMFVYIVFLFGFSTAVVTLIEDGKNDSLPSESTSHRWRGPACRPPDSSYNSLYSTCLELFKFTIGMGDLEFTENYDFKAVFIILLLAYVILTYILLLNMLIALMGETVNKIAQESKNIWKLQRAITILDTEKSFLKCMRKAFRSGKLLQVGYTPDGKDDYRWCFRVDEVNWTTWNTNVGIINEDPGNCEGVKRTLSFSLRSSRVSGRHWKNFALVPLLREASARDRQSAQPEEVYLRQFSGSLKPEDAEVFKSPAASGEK

[3] = AUC (0 to t) in rat at 2.4 mg/kg, po; type: ADME, organism-based; conditions: in vivo
[4] = Clearance in Sprague-Dawley rat at 1 mg/kg, iv administered as 30 mins infusion by LC/MS/MS analysis; type: ADME, organism-based; conditions: in vivo
[5] = Permeability of the compound by PAMPA; type: ADME; conditions: read-out: permeability
[6] = AUC (0 to t) in dog at 0.9 mg/kg, po; type: ADME, organism-based, Canis lupus familiaris; conditions: in vivo
[7] = Volume of distribution at steady state in Sprague-Dawley rat at 1 mg/kg, iv or 2 mg/kg, po by LC/MS/MS analysis; type: ADME, organism-based; conditions: in vivo, read-out: Vdss
[8] = Dose normalized AUC (0 to t) in dog at 0.9 mg/kg, po; type: ADME, organism-based, Canis lupus familiaris; conditions: in vivo
[9] = biological target: Transient receptor potential cation channel subfamily V member 4 (Rattus norvegicus, UniProt Q9ERZ8); test: Antagonist activity at rat TRPV4 expressed in BHK/AC9 cells assessed as inhibition of GSK634775-induced […] pre-incubated for 10 mins followed by agonist addition by Fluo-4-AM dye-based FLIPR assay; type: cell-based
Transient receptor potential cation channel subfamily V member 4 (Rattus norvegicus, UniProt Q9ERZ8), sequence (Q9ERZ8 whole entry, the tested form may be a part): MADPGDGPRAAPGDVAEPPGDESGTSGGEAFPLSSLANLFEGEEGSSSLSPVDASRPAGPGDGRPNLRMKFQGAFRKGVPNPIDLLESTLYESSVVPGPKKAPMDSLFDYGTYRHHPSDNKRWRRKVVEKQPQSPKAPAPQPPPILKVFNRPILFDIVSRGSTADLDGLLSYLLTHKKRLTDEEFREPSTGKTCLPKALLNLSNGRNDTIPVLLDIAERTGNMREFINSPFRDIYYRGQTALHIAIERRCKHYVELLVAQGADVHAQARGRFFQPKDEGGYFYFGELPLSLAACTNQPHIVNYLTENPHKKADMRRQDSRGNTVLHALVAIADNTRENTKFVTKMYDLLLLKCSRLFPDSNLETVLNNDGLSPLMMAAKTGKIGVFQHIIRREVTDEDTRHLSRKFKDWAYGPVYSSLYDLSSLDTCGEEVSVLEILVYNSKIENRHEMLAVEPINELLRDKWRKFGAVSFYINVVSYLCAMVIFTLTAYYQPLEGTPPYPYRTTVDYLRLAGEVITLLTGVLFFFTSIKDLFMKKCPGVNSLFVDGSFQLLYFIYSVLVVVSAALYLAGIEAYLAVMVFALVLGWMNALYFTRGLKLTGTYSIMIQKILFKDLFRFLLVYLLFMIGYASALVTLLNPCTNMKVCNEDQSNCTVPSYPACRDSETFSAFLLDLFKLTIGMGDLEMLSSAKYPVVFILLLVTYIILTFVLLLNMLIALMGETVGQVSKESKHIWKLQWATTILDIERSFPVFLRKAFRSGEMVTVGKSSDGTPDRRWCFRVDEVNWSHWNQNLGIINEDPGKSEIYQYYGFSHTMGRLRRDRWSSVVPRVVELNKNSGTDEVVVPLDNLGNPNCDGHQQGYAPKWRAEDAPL

[10] = Clearance adjusted for unbound fraction in Sprague-Dawley rat at 1 mg/kg, iv administered as 30 mins infusion by LC/MS/MS analysis; type: ADME, organism-based; conditions: in vivo, 0.5 h
[11] = Plasma concentration in Sprague-Dawley rat heart failure-induced pulmonary edema model at 0.07 ug/kg, iv bolus loading dose followed by 0.8 ug/kg/min, iv continuous infusion dose for 60 mins; type: ADME, organism-based; conditions: 7e-05 mg/kg
[12] = biological target: Transient receptor potential cation channel subfamily V member 4 (Homo sapiens, UniProt Q9HBA0); test: Antagonist activity at human TRPV4 expressed in BHK/AC9 cells assessed as inhibition of GSK634775-induced […] pre-incubated for 10 mins followed by agonist addition by Fluo-4-AM dye-based FLIPR assay; type: cell-based
Transient receptor potential cation channel subfamily V member 4 (Homo sapiens, UniProt Q9HBA0), sequence (Q9HBA0 whole entry, the tested form may be a part): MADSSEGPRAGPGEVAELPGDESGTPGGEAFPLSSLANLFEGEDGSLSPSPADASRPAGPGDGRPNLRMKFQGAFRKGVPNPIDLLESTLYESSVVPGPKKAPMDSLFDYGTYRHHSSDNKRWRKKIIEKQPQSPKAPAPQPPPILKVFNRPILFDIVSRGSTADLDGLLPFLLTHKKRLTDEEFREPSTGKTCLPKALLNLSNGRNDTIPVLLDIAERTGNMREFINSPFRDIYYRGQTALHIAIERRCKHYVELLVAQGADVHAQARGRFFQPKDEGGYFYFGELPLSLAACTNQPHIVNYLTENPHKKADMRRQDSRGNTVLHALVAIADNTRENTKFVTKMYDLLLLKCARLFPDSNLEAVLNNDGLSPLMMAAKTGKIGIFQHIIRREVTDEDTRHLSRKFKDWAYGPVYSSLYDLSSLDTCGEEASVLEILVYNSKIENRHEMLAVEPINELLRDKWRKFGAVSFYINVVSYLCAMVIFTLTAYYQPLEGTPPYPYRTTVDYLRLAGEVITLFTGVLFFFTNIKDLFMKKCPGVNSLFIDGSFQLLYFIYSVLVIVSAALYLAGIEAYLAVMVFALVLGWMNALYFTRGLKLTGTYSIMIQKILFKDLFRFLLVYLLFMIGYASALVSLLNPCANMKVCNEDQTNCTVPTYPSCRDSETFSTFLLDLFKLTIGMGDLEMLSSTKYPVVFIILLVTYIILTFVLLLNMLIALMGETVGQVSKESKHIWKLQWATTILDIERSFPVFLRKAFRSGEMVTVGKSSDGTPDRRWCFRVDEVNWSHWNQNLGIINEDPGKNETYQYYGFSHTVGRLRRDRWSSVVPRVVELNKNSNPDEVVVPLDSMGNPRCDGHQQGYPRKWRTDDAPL

Rattus norvegicus = test: Reversal of heart failure-induced pulmonary edema in Sprague-Dawley rat assessed as inhibition of GSK1016790A-induced increase in lung wet weight to body weight ratio at 0.21 ug/kg, iv bolus loading dose followed by 2.3 ug/kg/min, iv continuous infusion dose for 60 mins prior to agonist administration relative to control; type: functional
Procedure, shortened: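 Rats given vehicle or antagonist by i.v. infusion, then agonist GSK1016790A i.v. at 10 µg/kg/min for 10 min (100 µg/kg total). Edema scored as wet lung weight/body weight ratio against naïve animals; inhibition computed from the agonist response; mean ± SEM.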

[13] = Fraction unbound in Sprague-Dawley rat heart failure-induced pulmonary edema model at 0.02 to 0.21 ug/kg, iv bolus loading dose followed by 0.3 to 2.3 ug/kg/min, iv continuous infusion dose for 60 mins; type: ADME, organism-based; conditions: in vivo
[14] = MRT in Sprague-Dawley rat at 1 mg/kg, iv or 2 mg/kg, po by LC/MS/MS analysis; type: ADME, organism-based; conditions: in vivo
Cytochrome P450 3A4 = Cytochrome P450 3A4 (Homo sapiens, UniProt P08684); test: Time dependent inhibition of CYP3A4 (unknown origin) up to 100 uM preincubated up to 15 mins followed by 7-benzyloxy-trifluoromethylcoumarin substrate and NADPH addition by fluorescence assay; type: ADME
Cytochrome P450 3A4, sequence (P08684 whole entry): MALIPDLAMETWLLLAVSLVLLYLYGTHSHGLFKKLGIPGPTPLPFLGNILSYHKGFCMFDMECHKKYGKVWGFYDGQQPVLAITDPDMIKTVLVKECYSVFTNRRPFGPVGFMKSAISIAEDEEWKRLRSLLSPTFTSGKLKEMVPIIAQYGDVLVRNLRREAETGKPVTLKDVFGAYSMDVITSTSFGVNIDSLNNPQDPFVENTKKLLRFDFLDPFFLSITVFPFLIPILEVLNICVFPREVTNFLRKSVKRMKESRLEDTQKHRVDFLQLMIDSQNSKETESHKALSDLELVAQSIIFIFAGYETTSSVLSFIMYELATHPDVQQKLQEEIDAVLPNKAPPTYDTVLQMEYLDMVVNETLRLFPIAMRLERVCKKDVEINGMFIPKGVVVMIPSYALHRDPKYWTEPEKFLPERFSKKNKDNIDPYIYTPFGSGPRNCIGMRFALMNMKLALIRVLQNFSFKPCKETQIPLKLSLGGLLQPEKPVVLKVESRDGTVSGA

- concentration at 1 h [1]: 152 nM
- IC50 [2]: > 30000 nM
- AUC(0-t) [3]: 1100 ng·h/mL
- clearance [4]: 49 mL/min/kg
- Papp [5]: 35 ×10⁻⁶ cm/s
- AUC(0-t) [6]: 2500 ng·h/mL
- Vd [7]: 4.5 L/kg
- AUCt/dose [8]: 2.9 kg·h/L
- IC50 [9]: 4 nM
- CL free [10]: 12 mL/min/kg
- concentration at 1 h [11]: 52 nM
- IC50 [12]: 3.2 nM
- fraction unbound at 1 h [13]: 0.042
- MRT [14]: 1.6 h
- TDI (Cytochrome P450 3A4): Not Active
SMILES: N#Cc1ccc(S(=O)(=O)N2C[C@H](S(=O)(=O)c3ccc(Cl)cc3)[C@](O)(CO)C2)c(Cl)c1
- inhibition (INH) (Rattus norvegicus): 99%
